A selection: hits, their analogues and other compounds. The true share with any hit is near 2.5%.
Vif imaging: HIV Vif inhibition | HEK293T cells, Vif self-association by quenched fluorescence, imaging, 24 h | inhibition, % at 7.49 µM | 0.35% of 340,000 active | AID 602346; in the data active means inhibition above about 50%, passing the limit was not always enough
SR-BI HDL uptake: inhibitors of mouse SR-BI mediated HDL lipid uptake | Q61009 | ldlA[mSR-BI] CHO cells, DiI-HDL uptake fluorescence, 3 h | inhibition, % at 12.5 µM | 0.96% of 320,000 active | AID 488896;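 active means mean replicate inhibition of at least 70% and a set share of replicates each scoring 70 or more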;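 further: 0% = median of neutral control wells and 100% = median of positive control wells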
Target sequence (Q61009 whole entry, looked up): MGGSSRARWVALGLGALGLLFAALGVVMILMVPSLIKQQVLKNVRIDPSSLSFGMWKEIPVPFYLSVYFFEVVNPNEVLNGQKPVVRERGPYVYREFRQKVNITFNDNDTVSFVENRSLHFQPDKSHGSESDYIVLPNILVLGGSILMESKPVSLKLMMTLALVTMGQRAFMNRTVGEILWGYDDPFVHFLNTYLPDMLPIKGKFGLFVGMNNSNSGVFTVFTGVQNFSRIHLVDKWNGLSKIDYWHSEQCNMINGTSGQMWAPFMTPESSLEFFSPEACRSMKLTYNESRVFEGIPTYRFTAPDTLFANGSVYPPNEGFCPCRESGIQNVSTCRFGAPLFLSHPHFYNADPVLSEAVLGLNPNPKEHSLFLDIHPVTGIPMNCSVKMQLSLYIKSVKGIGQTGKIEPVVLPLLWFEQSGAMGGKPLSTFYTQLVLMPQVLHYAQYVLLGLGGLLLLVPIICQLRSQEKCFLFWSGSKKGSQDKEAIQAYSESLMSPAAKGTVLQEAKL
SR-BI DiI-HDL act: SR-BI HDL lipid transfer activation; CHO ldlA[mSR-BI] cells, DiI-HDL uptake fluorescence, 3 h; 100 = double the neutral-control signal; activation, % at 12.5 µM; 0.096% of 320,000 active;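 active means mean replicate activation of at least 60% and every replicate at or above 60%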;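 further: 0% = median plate neutral-control signal and 100% = twice that signal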
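Test system: SR-BI-overexpressing, LDLR-lacking CHO cells. Measured by: DiI fluorescence, bottom read. Medium: Ham's F12 with 0.5% BSA, HEPES 25 mM, pH 7.4. Timing: 3 h uptake period with compound, 37 °C.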
TAG inh: triacylglycerol accumulation inhibition | H9c2 cells, Nile Red lipid (TAG) fluorescence; cells loaded with 200 µM oleic acid | inhibition, % at 12.5 µM | 0.66% of 230,000 active | AID 651582;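 active means pattern-corrected inhibition of lipid staining of at least 50% with the nuclear-stain viability signal not falling by more than 50%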;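 further: 0% = DMSO wells and 100% = triacsin C control wells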
SMARCA2 act: activators of SMARCA2 function | MG213 cells, MMTV-luciferase reporter, dexamethasone, overnight | activation, % at 9.1 µM | 1% of 370,000 active | AID 652017; in the data active means activation above about 7.8%;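 further: 0% = vehicle wells and 100% = reference activator wells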
TAG conf: confirmation of triacylglycerol accumulation inhibitors; shares compounds with TAG inh; H9c2 lipid accumulation, Nile Red fluorescence; cells loaded with 200 µM oleic acid; inhibition, % at 12.5 µM; 71% of 990 active; AID 651629;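 active means mean inhibition across replicates of 40% or more; inactive means mean inhibition below 40%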;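 further: plate controls were DMSO only wells for no effect and Triacsin C treated wells for full effect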
Starred values were filed as active, the others as inactive; . = no result shown.

SMILES | Vif imaging | SR-BI HDL uptake | SR-BI DiI-HDL act | TAG inh | SMARCA2 act | TAG conf
O=C(O)c1ccc(-n2nc(C(F)(F)F)c3c2CCCC3)cc1 | 2 | -14 | 14 | -10 | 2 | .
CCCCCCC(=O)NC1CCCCN(Cc2ccccc2C)C1=O (stereo not given) | . | . | . | . | -1 | .
CCn1c(SCC(=O)c2ccc(O)c(O)c2)nnc1-c1ccc(C)cc1 | 16 | 5 | -5 | 5 | -6 | .
COc1cccc(C(=O)NCC(=O)NCc2cc(=O)n(C)c(=O)n2C)c1OC | 2 | -11 | 11 | . | -2 | .
N#CC1C=Cc2c(ccc3ccccc23)N1C(=O)c1ccccc1 (stereo not given) | 9 | 34 | -34 | 60* | -8 | 56*
COc1ccc2[nH]c3c(c2c1)CCN1C(=O)C(CC(=O)NCc2cccc(C(F)(F)F)c2)C[C@H](C(=O)N2CCCCC2)[C@@]31CCc1ccccc1 (stereo not given in full) | . | -17 | 17 | 102* | 0 | 90*
COc1ccc(NC(=S)Nc2cccc([N+](=O)[O-])c2)cc1 | 0 | 12 | -12 | -24 | -1 | .
CCn1c(COc2ccc(C(C)C)cc2)nnc1SCC(=O)Nc1nccs1 | -14 | 8 | -8 | 57* | 2 | 15
CC(=O)Nc1ccc(-c2ccnc3c2CC(C(=O)NCc2cccc(Cl)c2)O3)cc1 (stereo not given) | 16 | . | . | 58* | -3 | 63*
C[C@@H]1CN([C@@H](C)CO)C(=O)CCCn2cc(nn2)CO[C@H]1CN(C)C(=O)Nc1ccccc1F | . | . | . | . | -1 | .
CC(=O)Nc1nc2ncccn2c1-c1ccccc1 | . | . | . | . | 5 | .
Cc1ccc(CN2CCCCC(NC(=O)c3ccc(N(C)C)cc3)C2=O)cc1 (stereo not given) | . | . | . | . | 1 | .
Cc1nnc(SCCn2c(N3CCN(Cc4ccccc4)CC3)nc3c2c(=O)[nH]c(=O)n3C)s1 | 3 | -10 | 10 | . | -2 | .
CCCCOC(=O)Nc1ccc2c(C)cc(=O)oc2c1 | 0 | 23 | -23 | 18 | 6 | .
CC(C)(Oc1ccc(Cl)cc1)C(=O)Nc1ccc2oc(-c3ccncc3)nc2c1 | -9 | 60 | -60 | 57* | 1 | 46*
CCOC(=O)C1=C(C(=O)OCC)C2N(Cc3ccc(C#N)cc3)c3ccccc3[C@@]23C[C@@H](C(=O)OC)N(S(=O)(=O)c2ccc(OC)cc2)C3=N1 (stereo not given in full) | . | . | . | . | -5 | .
O=C(OCCOc1ccc(Br)cc1)c1ccc(Cl)c(S(=O)(=O)N2CCOCC2)c1 | . | 51 | -51 | -23 | -1 | .
Nc1ccc(C#Cc2c(-c3ccsc3)oc3ccc(N4CCOCC4)cc23)cc1 | 7 | 45 | -45 | 51* | 5 | 53*
COc1cc(NC(=O)[C@@H](Cc2ccccc2)NC(=O)[C@H]2O[C@@H](n3ccc(=O)[nH]c3=O)[C@H](O)[C@@H]2O)cc(OC)c1OC | . | . | . | . | -2 | .
Cc1cc(N2CCN(C(=O)OC(C)(C)C)C[C@@H]2C)ccc1N1CCN(Cc2ccccc2)[C@@H](C)C1 | . | . | . | . | 4 | .
O=C(NNC(=S)NC(=O)c1cccnc1)c1ccccc1 | 10 | -12 | 12 | -11 | -1 | .
O=C(CCCN1C(=O)c2ccccc2C1=O)Nc1ccc(Br)cn1 | 1 | . | . | . | 0 | .
C[C@H](CO)N1C[C@H](C)[C@@H](CN(C)CC2CC2)OCc2cnnn2CCCC1=O | -3 | . | . | -5 | -2 | .
O=C(C(=O)N1CCN(C(=O)Cc2ccccc2)CC1)c1cccc(C(F)(F)F)c1 | . | . | . | . | -2 | .
CC1(c2ccc(Cl)cc2)NC(=O)N(CC(=O)NCc2cccs2)C1=O (stereo not given) | . | -29 | 29 | 5 | 3 | .
SMILES | Vif imaging | SR-BI HDL uptake | SR-BI DiI-HDL act | TAG inh | SMARCA2 act | TAG conf
CCN1/C(=C\C=C(C(C)=O)C(C)=O)Sc2ccccc21 | 5 | 37 | -37 | -18 | 0 | .
CN(Cc1ccco1)C(=O)[C@@H](Cc1ccccc1)NC(=O)[C@H]1O[C@@H](n2ccc(=O)[nH]c2=O)[C@H](O)[C@@H]1O | . | . | . | . | 1 | .
O=C(O)CC1(CC(=O)Nc2cc(C(F)(F)F)cc(C(F)(F)F)c2)CCCCC1 | . | -2 | 2 | 94* | -8 | -10
O=C(Nc1nc(-c2ccccc2)cs1)C1CCCN(S(=O)(=O)c2cccc([N+](=O)[O-])c2)C1 (stereo not given) | -3 | 57 | -57 | 62* | -4 | 47*
COc1ccc([C@H]2C[C@H](O)[C@@H](n3cc(-c4ccc(F)cc4)nn3)CN2Cc2cccs2)cc1 | -3 | . | . | 59* | 3 | 52*
O=C(COc1ccc(F)cc1Br)NCC1(N2CCCCC2)CCCCC1 | 5 | -13 | 13 | 7 | -3 | .
Cc1ccccc1CNC(=O)C1CCC(CNS(=O)(=O)c2cccc3cccnc23)CC1 (stereo not given) | . | . | . | . | 4 | .
O=C(C[C@H]1C[C@H](C(=O)N2CCOCC2)[C@@]2(CCC3CCCC3)c3[nH]c4ccc(Cl)cc4c3CCN2C1=O)NCC12CC3CC(CC(C3)C1)C2 | . | -33 | 33 | 69* | -5 | 63*
O=C(C[C@H]1C[C@H](C(=O)N2CCCCC2)[C@@]2(CCc3ccccc3)c3[nH]c4ccc(Cl)cc4c3CCN2C1=O)NCc1cccc(C(F)(F)F)c1 | -5 | -19 | 19 | 102* | 4 | 100*
Cc1cccc(NC(=O)c2nc[nH]c2C(=O)NCCCCCCNC(=O)c2[nH]cnc2C(=O)Nc2cccc(C)c2)c1 | 1 | -16 | 16 | 76* | 1 | -2
COC(=O)c1ccc(/C=C/c2c(-c3ccsc3)oc3ccc(N4CCOCC4)cc23)cc1 | 11 | 37 | -37 | 60* | 2 | 54*
CCOCC(=O)NC1CCc2cc(OC)c(OC)c(OC)c2-c2ccc(SC)c(=O)cc21 (stereo not given) | -9 | 0 | 0 | 54* | 0 | 38
O=C(NCc1ccccc1)[C@@H]1CCCN1C(=O)[C@H]1CCCN1C(=O)c1cccs1 | . | . | . | . | -1 | .
CC(=O)Nc1cccc(-c2ccnc3c2CC(C)(C(=O)NCc2ccc(N(C)C)cc2)O3)c1 (stereo not given) | -6 | . | . | 57* | -3 | 54*
CCC(C)NCC(=O)Nc1ccc(-c2nc3cc(NC(=O)CNC(C)CC)ccc3o2)cc1 (stereo not given) | 12 | 41 | -41 | 53* | 1 | 31
C[C@@H]1CN([C@@H](C)CO)C(=O)CCCn2cc(nn2)CO[C@H]1CN(C)C(=O)NC1CCCCC1 | . | . | . | . | -2 | .
CCOc1ccc(NC(=O)c2ccc3c(c2)N(Cc2ccc(F)cc2)C(=O)CS3=O)cc1 (stereo not given) | -1 | 17 | -17 | . | -2 | .
O=C(NCc1ccc2c(c1)OCO2)c1cc(-c2ccccn2)nc2ccccc12 | 1 | 13 | -13 | 53* | -5 | 31
COCc1cc(N2CCN(C(=O)OC(C)(C)C)C[C@H]2C)ccc1N1C[C@@H](C)O[C@@H](C)C1 | . | . | . | . | -2 | .
CC1(C(=O)Nc2ccc3c(c2)OCO3)Cc2c(-c3cccc(C(N)=O)c3)ccnc2O1 (stereo not given) | -9 | . | . | 59* | -2 | 69*
COc1cc(/C=C/CN2CCC(C(=O)NC(c3ccc(F)cc3)c3ccc4ccccc4n3)CC2)ccc1OC(C)=O (stereo not given) | 25 | . | . | 54* | 2 | 54*
CCCC(=O)Nc1nc2nc(-c3ccccc3)cc(-c3ccccc3)n2n1 | -8 | 16 | -16 | 52* | -3 | 36
